Assay results: ChEMBL document CHEMBL1144494, “Synthesis of diverse analogues of Oenostacin and their antibacterial activities” (Bioorg Med Chem, 2007)

Experiments:
[1] = tested on: Staphylococcus epidermidis; assay: Antibacterial activity against Staphylococcus epidermidis; type: functional, organism-based
Procedure, shortened: (§1)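 Twofold serial broth dilution in nutrient broth across eight tubes, with broth alone as control. Each tube received 10 µl of diluted log-phase culture at a titre of 10^4 cfu/ml. Incubation at 37 °C, with growth read by turbidity. EC50 values are means of three experiments run in triplicate.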

Staphylococcus aureus = assay: Antibacterial activity against Staphylococcus aureus; type: functional, organism-based; procedure, shortened: as §1

SMILES | EC50 [1] [nM] | EC50 (Staphylococcus aureus) [nM]
Cc1cc(O)c(C=O)c(O)c1 | 1640 | 1640
COc1cc(O)cc(C(=O)O)c1C=O | 2550 | > 5000
O=C(O)CCCC(=O)c1ccc(O)c(O)c1O | 1040 | 2080
COC(=O)c1cc(O)cc(OC)c1C=O | 2380 | 4760
O=Cc1c(O)cc(O)cc1C(=O)O | 1370 | > 5000
O=C(O)/C=C/c1cc(O)c(O)c(O)c1 | 630 | 1260
CC(=O)c1cc(O)c(O)c(O)c1 | 1480 | 2960
O=C(O)c1cc(O)cc(O)c1CO | 670 | 670
O=C(O)/C=C/c1ccc(O)c(O)c1 [CAFFEIC ACID] | 2780 | 2780
COC(=O)CC/C=C/c1c(O)cc(C(=O)O)cc1O [OENOSTACIN] | 120 | 120
Cc1cc(O)cc(O)c1 [ORCINOL] | 4030 | 4030
Oc1cccc(O)c1O [PYROGALLOL] | 990 | 490
